Measured values as given in ChEMBL document CHEMBL1145835, “Novel potent 5-HT(1F) receptor agonists: structure-activity studies of a series of substituted N-[3-(1-methyl-4-piperidinyl)-1H-pyrrolo[3,2-b]pyridin-5-yl]amides” (J Med Chem, 2003).

How the values were obtained:
[1] = target: T1, 5-hydroxytryptamine receptor 1A (Homo sapiens, UniProt P08908); experiment: In vitro binding affinity by radioligand binding assay using cell line expressing human 5-hydroxytryptamine 1A receptor
T1 sequence (P08908 whole entry): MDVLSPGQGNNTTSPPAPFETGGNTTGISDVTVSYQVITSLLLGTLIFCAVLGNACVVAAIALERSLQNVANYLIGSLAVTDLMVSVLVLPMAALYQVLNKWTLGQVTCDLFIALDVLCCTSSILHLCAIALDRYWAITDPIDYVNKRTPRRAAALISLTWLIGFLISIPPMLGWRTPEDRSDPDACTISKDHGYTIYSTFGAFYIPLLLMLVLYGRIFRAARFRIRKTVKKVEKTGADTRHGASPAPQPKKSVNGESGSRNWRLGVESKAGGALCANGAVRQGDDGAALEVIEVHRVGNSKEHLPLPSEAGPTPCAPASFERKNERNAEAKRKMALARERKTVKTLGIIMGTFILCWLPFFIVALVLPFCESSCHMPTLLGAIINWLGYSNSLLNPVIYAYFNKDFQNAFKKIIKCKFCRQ
Procedure, shortened: (§1)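 Ki (nM) from radioligand binding on cell lines each expressing one human serotonin receptor subtype. Values are means of at least three determinations with SEM. ND: Ki not determined, when a 10⁻⁷ M test ligand gave <50% displacement of radioligand.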

[2] = target: 5-hydroxytryptamine receptor 1B (Homo sapiens, UniProt P28222); experiment: In vitro binding affinity by radioligand binding assay using cell line expressing human 5-hydroxytryptamine 1B receptor
Sequence of 5-hydroxytryptamine receptor 1B (P28222 whole entry): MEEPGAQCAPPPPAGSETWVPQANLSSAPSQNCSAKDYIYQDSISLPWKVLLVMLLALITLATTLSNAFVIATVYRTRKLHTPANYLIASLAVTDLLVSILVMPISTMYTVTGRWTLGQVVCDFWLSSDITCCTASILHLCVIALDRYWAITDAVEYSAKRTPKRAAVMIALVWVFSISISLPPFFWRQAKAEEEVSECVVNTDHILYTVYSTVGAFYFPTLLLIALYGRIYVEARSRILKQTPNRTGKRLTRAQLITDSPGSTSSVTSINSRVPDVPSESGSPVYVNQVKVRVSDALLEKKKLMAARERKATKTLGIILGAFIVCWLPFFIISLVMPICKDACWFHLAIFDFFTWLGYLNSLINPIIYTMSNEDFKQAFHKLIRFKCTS
Procedure, shortened: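 Ki (nM) from radioligand binding on cell lines each expressing one human serotonin receptor subtype. Values are means of at least three determinations with SEM.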

[3] = target: T2, 5-hydroxytryptamine receptor 1F (Homo sapiens, UniProt P30939); experiment: In vitro binding affinity was determined by radioligand binding assay using cell line expressing human 5-hydroxytryptamine 1F receptor; procedure, shortened: as §1
T2 sequence (P30939 whole entry): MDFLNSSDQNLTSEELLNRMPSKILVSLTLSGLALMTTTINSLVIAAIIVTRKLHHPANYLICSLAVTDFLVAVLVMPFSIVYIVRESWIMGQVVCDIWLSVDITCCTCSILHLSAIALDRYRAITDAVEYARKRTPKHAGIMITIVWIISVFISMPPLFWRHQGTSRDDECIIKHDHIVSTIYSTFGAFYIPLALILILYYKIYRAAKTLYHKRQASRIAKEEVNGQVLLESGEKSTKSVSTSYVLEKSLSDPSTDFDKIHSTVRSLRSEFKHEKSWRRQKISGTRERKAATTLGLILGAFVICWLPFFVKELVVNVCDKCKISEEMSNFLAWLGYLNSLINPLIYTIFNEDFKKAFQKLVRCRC

[4] = target: 5-hydroxytryptamine receptor 1D (Homo sapiens, UniProt P28221); experiment: In vitro binding affinity by radioligand binding assay using cell line expressing human 5-hydroxytryptamine 1D receptor; procedure, shortened: as §1
Sequence of 5-hydroxytryptamine receptor 1D (P28221 whole entry): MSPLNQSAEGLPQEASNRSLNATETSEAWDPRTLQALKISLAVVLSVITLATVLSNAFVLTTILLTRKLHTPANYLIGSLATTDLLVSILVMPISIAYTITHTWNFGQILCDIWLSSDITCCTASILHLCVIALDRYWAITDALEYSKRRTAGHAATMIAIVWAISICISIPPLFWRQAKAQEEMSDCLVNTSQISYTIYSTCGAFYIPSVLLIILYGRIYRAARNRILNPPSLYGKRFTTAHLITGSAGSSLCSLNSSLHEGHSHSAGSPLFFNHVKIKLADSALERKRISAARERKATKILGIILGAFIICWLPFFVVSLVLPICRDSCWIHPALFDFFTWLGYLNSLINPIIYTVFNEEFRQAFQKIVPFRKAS

[5] = system: Cavia porcellus; experiment: In vivo efficacy in neurogenic plasma protein extravasation screen using guinea pig neurogenic PPE assay (1 ng/kg, po) at 1 hr postdose; type: functional
Procedure, shortened: (§2)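 Guinea pig neurogenic dural PPE screen. Single oral dose of 1 ng/kg, then unilateral trigeminal ganglion stimulation with Evan's blue-labelled plasma protein leakage. Read-out is the fluorescence ratio of stimulated to unstimulated dura at 1 h or 24 h postdose. A ratio near 1 means full efficacy; near 1.8 means ineffective.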

[6] = species: Oryctolagus cuniculus; experiment: In vitro contractile response in rabbit saphenous vein; type: functional
Procedure, shortened: (§3)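 Rabbit saphenous vein rings. Maximal contraction is expressed as % of the contraction induced by KCl (67 mM), with the concentration giving the maximal response recorded. Means (SEM) of three to seven determinations.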

[7] = species: Oryctolagus cuniculus; experiment: In vitro concentration of maximum contractile response in rabbit saphenous vein; type: functional; procedure, shortened: as §3
[8] = target: T2, 5-hydroxytryptamine receptor 1F; experiment: In vitro effective concentration for stimulation of [35S]GTP-gamma-S, binding in mouse LM(tk-)cells expressing the human 5-hydroxytryptamine 1F receptor; type: functional
[9] = target: T3, 5-hydroxytryptamine receptor 1F (Homo sapiens) (UniProt P30939); experiment: Maximum stimulation of [35S]GTP-gamma-S, binding expressed relative to the maximal effect of 5-hydroxytryptamine […]; type: functional
T3 sequence (whole entry): T2 sequence (P30939 whole entry)

[10] = target: 5-hydroxytryptamine receptor 1E (Homo sapiens, UniProt P28566); experiment: In vitro binding affinity by radioligand binding assay using cell line expressing human 5-hydroxytryptamine 1E receptor
Sequence of 5-hydroxytryptamine receptor 1E (P28566 whole entry): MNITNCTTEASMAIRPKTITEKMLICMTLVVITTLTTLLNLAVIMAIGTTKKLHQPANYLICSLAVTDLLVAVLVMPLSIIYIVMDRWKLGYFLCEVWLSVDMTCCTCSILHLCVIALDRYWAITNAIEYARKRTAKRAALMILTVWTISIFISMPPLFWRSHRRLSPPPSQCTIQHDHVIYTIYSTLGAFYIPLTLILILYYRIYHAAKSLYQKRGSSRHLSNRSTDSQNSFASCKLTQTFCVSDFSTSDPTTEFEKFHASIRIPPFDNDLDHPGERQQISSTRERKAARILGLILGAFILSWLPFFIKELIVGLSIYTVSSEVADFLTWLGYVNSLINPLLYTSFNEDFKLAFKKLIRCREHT

[11] = target: T4, 5-hydroxytryptamine receptor 2C (Homo sapiens, UniProt P28335); experiment: In vitro binding affinity by radioligand binding assay using cell line expressing human 5-hydroxytryptamine 2C receptor
T4 sequence (P28335 whole entry): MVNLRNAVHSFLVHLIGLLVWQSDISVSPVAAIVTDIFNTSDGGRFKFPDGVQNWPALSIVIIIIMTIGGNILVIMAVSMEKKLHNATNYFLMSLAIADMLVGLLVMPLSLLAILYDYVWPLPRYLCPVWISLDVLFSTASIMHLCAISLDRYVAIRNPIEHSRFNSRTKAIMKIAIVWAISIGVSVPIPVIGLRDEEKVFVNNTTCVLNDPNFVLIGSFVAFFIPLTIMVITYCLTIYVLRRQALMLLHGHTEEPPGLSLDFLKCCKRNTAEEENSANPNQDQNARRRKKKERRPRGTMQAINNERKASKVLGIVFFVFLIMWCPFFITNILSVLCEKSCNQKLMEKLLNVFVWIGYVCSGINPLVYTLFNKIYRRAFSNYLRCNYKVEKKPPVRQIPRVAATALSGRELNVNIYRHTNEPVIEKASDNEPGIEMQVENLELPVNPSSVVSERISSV

[12] = target: 5-hydroxytryptamine receptor 2B (Homo sapiens, UniProt P41595); experiment: In vitro binding affinity by radioligand binding assay using cell line expressing human 5-hydroxytryptamine 2B receptor
Sequence of 5-hydroxytryptamine receptor 2B (P41595 whole entry): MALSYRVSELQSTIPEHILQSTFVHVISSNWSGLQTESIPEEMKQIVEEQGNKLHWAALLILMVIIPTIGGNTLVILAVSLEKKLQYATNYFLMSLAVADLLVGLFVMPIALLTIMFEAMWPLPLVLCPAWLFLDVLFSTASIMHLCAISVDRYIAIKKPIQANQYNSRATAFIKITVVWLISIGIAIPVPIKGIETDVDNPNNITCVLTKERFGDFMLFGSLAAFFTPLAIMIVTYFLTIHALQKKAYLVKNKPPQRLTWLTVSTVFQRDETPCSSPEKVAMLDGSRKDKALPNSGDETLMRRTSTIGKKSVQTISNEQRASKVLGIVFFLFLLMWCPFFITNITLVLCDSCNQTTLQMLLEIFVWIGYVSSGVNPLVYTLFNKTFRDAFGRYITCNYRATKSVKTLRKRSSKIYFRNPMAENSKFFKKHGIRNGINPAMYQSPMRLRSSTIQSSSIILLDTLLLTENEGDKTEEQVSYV

[13] = target: 5-hydroxytryptamine receptor 2A (Homo sapiens, UniProt P28223); experiment: In vitro binding affinity by radioligand binding assay using cell line expressing human 5-hydroxytryptamine 2A receptor
Sequence of 5-hydroxytryptamine receptor 2A (P28223 whole entry): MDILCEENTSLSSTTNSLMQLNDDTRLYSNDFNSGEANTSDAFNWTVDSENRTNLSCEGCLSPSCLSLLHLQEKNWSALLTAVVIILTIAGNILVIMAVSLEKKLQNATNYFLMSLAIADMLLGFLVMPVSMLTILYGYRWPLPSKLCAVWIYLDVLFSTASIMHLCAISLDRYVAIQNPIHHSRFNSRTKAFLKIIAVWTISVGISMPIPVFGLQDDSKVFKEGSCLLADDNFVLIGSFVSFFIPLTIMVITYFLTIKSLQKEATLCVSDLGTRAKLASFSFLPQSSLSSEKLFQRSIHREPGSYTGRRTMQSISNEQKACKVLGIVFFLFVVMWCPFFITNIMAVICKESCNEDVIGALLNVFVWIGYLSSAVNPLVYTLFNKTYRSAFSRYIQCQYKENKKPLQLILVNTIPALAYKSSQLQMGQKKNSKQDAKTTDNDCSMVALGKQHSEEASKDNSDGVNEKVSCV

[14] = target: 5-hydroxytryptamine receptor 6 (Homo sapiens, UniProt P50406); experiment: In vitro binding affinity by radioligand binding assay using cell line expressing human 5-hydroxytryptamine 6 receptor
Sequence of 5-hydroxytryptamine receptor 6 (P50406 whole entry): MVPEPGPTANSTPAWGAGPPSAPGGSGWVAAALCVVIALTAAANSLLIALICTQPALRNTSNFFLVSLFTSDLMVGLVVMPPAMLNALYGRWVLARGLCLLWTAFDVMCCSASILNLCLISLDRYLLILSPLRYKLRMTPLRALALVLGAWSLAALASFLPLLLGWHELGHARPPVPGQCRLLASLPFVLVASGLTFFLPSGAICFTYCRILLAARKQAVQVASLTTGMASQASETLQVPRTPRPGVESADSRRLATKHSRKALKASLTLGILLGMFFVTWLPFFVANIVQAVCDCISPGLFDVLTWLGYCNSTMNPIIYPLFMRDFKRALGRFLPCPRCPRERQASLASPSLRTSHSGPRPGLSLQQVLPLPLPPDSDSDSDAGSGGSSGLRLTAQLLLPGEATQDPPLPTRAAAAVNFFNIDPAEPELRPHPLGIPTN

[15] = target: 5-hydroxytryptamine receptor 4 (Homo sapiens, UniProt Q13639); experiment: In vitro binding affinity by radioligand binding assay using cell line expressing human 5-hydroxytryptamine 4 receptor
Sequence of 5-hydroxytryptamine receptor 4 (Q13639 whole entry): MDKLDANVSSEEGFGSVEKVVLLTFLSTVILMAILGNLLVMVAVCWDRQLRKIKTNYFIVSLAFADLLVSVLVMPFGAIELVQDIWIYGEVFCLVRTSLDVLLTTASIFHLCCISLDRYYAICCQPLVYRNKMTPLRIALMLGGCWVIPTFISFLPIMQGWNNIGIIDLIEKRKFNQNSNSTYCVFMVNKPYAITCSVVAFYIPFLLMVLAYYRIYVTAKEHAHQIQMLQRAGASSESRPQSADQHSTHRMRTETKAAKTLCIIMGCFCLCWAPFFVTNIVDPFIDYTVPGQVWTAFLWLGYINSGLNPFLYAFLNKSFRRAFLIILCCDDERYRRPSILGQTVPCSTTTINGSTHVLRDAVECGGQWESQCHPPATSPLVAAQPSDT

[16] = system: Cavia porcellus; experiment: In vivo efficacy in neurogenic plasma protein extravasation screen using guinea pig neurogenic PPE assay (1 ng/kg, po) at 24 hr postdose; type: functional; procedure, shortened: as §2
[17] = target: T2, 5-hydroxytryptamine receptor 1F; experiment: In vitro effective concentration for stimulation of [35S]GTP-gamma-S, binding in mouse LM(tk-)cells expressing the human 5-HT1F receptor; type: functional
[18] = target: 5-hydroxytryptamine receptor 7 (Homo sapiens, UniProt P34969); experiment: In vitro binding affinity by radioligand binding assay using cell line expressing human 5-hydroxytryptamine 7 receptor
Sequence of 5-hydroxytryptamine receptor 7 (P34969 whole entry): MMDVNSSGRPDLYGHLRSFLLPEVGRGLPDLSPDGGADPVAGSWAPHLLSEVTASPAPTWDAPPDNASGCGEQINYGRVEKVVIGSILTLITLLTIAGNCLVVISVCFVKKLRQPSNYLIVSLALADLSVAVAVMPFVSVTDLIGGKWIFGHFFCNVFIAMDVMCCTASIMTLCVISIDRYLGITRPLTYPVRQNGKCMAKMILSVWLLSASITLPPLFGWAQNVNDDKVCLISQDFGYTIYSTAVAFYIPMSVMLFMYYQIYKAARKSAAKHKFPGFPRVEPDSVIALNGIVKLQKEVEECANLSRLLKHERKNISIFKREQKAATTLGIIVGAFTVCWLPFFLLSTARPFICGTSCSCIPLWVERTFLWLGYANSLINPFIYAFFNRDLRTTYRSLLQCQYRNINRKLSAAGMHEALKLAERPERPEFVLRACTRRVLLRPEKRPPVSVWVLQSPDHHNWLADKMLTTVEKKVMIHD

Row | Ki [1] | Ki [2] | Ki [3] | Ki [4] | EC50 [8] | Emax [9] | Ki [10] | Ki [11] | Ki [12] | Ki [13] | Ki [14] | Ki [15] | EC50 [17] | Ki [18] | Compound | Efficacy [5] | Response [6] | Concentration of max response [7] | Efficacy [16]
1 | 31 nM | 310 nM | 7.2 nM | 380 nM | – | – | – | – | – | – | – | – | – | – | CN1CCC(c2c[nH]c3ccc(NC(=O)c4ccc(C#N)cc4)nc23)CC1 | 1.5 | 1.1% | 30 µM | –
2 | 1000 nM | 720 nM | 5.5 nM | 730 nM | 32 nM | 88% | 770 nM | 310 nM | > 10000 nM | 3400 nM | 1120 nM | 2400 nM | – | – | CCC(=O)Nc1ccc2[nH]cc(C3CCN(C)CC3)c2n1 | 1.2 | 3% | – | 1
3 | 620 nM | 270 nM | 5 nM | 250 nM | – | 98% | – | – | – | – | – | – | 36 nM | – | CC(=O)Nc1ccc2[nH]cc(C3CCN(C)CC3)c2n1 | 1 | 5.7% | 30 µM | 1.1
4 | 56 nM | 1200 nM | 7.6 nM | 730 nM | – | – | 660 nM | 1900 nM | > 10000 nM | 4800 nM | > 10000 nM | 4000 nM | – | > 5000 nM | CN1CCC(c2c[nH]c3ccc(NC(=O)c4ccc(F)cc4)nc23)CC1 | – | 16% | – | –
